Legend:
[1] = Apparent volume of distribution with respect to the bioavailability in human by one-comparment model; assay type: ADME, organism-based; settings: in vivo, read-out: Vc/F
Method in brief: (§1)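 HIV-infected patients (ANRS 107) on atazanavir plus ritonavir plus tenofovir plus optimized background. Week-6 predose plasma trough samples; 10-patient substudy also sampled at 1, 2, 3, 5, 8 and 24 h postdose. Plasma held at −20°C, assayed by LC-MS/MS (LOQ 1 ng/ml). Population analysis used a one-compartment model with first-order absorption and elimination, exponential interindividual variability and proportional residual error.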

[2] = Half life in patient with elevated alpha-1- glycoprotein acid level by one-compartment model; assay type: ADME, organism-based; settings: human, in vivo; method in brief: as §1
Homo sapiens [3] = species: Homo sapiens; test: Absorption rate constant in human by one-compartment model; assay type: ADME, organism-based; settings: in vivo; method in brief: as §1
Homo sapiens [4] = species: Homo sapiens; test: Absorption rate constant in human by covariate model; assay type: ADME, organism-based; settings: in vivo; method in brief: as §1
[5] = Apparent oral clearance in human by one-compartment model; assay type: ADME, organism-based; settings: in vivo; method in brief: as §1
[6] = Apparent oral clearance in human by covariate model; assay type: ADME, organism-based; settings: in vivo; method in brief: as §1
[7] = Apparent volume of distribution with respect to the bioavailability in human by covariate model; assay type: ADME, organism-based; settings: in vivo, read-out: Vc/F; method in brief: as §1
[8] = AUC in patient with elevated alpha-1- glycoprotein acid level by one-compartment model; assay type: ADME, organism-based; settings: human, in vivo; method in brief: as §1
[9] = AUC in patient with => 40 IU/liter ALAT level by one-compartment model; assay type: ADME, organism-based; settings: human, in vivo; method in brief: as §1
[10] = Half life in patient with => 40 IU/liter ALAT level by covariate model; assay type: ADME, organism-based; settings: human, in vivo; method in brief: as §1
[11] = Binding affinity to human alpha-1-glycoprotein acid; assay type: ADME
Method in brief: (§2)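 In vitro binding: alpha-1 glycoprotein acid or serum albumin solutions in pH 7.4 phosphate-buffered saline with added atazanavir. Bound and unbound drug separated by ultrafiltration of 500-µl samples (30,000 Da cutoff membrane), 2 h at 30°C. Ultrafiltrate drug measured by HPLC-UV at 220 nm (C18 column, liquid-liquid extraction, internal standard). Unbound fraction taken as unbound/total concentration. Binding profiled as bound versus unbound concentration.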

Albumin = Albumin (Homo sapiens, UniProt P02768); test: Binding affinity to human serum albumin; assay type: ADME; settings: isolated protein; method in brief: as §2
Chain of Albumin (P02768 whole entry): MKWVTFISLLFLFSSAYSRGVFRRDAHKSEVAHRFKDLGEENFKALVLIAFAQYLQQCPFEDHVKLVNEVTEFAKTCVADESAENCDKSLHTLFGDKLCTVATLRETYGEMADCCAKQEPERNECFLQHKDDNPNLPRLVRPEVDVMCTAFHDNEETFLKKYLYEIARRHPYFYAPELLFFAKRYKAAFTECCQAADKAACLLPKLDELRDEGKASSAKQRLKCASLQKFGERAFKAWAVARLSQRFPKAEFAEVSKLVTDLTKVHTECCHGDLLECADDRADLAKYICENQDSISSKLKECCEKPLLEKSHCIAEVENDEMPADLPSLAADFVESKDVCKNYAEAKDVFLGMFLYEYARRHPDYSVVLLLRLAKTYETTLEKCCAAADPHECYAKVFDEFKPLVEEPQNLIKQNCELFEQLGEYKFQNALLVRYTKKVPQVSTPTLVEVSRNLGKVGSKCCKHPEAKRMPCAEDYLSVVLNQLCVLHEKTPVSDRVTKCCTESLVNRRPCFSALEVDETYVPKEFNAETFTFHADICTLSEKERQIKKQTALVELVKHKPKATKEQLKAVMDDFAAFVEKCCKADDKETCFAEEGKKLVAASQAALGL

[12] = Half life in patient with elevated alpha-1- glycoprotein acid level by covariate model; assay type: ADME, organism-based; settings: human, in vivo; method in brief: as §1
[13] = AUC in patient with elevated alpha-1- glycoprotein acid level by covariate model; assay type: ADME, organism-based; settings: human, in vivo; method in brief: as §1
[14] = AUC in patient with => 40 IU/liter ALAT level by covariate model; assay type: ADME, organism-based; settings: human, in vivo; method in brief: as §1
[15] = Half life in patient with => 40 IU/liter ALAT level by one-compartment model; assay type: ADME, organism-based; settings: human, in vivo; method in brief: as §1

Vd/F [1]: 78.2 L
half-life [2]: 9 h
ka (Homo sapiens [3]): 0.75 h⁻¹
ka (Homo sapiens [4]): 0.73 h⁻¹
CL/F [5]: 130 mL/min
CL/F [6]: 222 mL/min
Vd/F [7]: 79.7 L
AUC [8]: 49.6 µg·h/mL
AUC [9]: 47.4 µg·h/mL
half-life [10]: 7.8 h
Activity [11]: 31.1%
Activity (Albumin): 21.3%
half-life [12]: 9 h
AUC [13]: 49.6 µg·h/mL
AUC [14]: 47.4 µg·h/mL
half-life [15]: 7.8 h
SMILES: COC(=O)N[C@H](C(=O)N[C@@H](Cc1ccccc1)[C@@H](O)CN(Cc1ccc(-c2ccccn2)cc1)NC(=O)[C@@H](NC(=O)OC)C(C)(C)C)C(C)(C)C [ATAZANAVIR]

Source: ChEMBL document CHEMBL1212800, “Influence of alpha-1 glycoprotein acid concentrations and variants on atazanavir pharmacokinetics in HIV-infected patients included in the ANRS 107 trial” (Antimicrob Agents Chemother, 2010)
